Experimental data from ChEMBL document CHEMBL1140959, “Inhibition of PDGFR tyrosine kinase activity by a series of novel N-(3-(4-(pyridin-3-yl)-1H-imidazol-2-ylamino)phenyl)amides: a SAR study on the bioisosterism of pyrimidine and imidazole” (Eur J Med Chem, 2008).
Calls of active or inactive are those of the source. The rule behind the calls is not given here.

Key:
[1] = biological target: Platelet-derived growth factor receptor (Mus musculus, UniProt P05622+P26618); assay: Inhibition of PDGFR autophosphorylation in mouse Swiss 3T3 fibroblast by immunoblotting
Outline: (§1)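 PDGFR autophosphorylation in Swiss 3T3 cells was assayed by a previously described method. IC50 was fitted to a six-concentration curve, with duplicate or triplicate determinations.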

[2] = biological target: Receptor-type tyrosine-protein kinase FLT3 (Homo sapiens) (UniProt P36888); assay: Inhibition of FLT3 autophosphorylation in human EOL1 cells up to 10 ug/ml by immunoblotting; type: cell-based
[3] = biological target: Platelet-derived growth factor receptor (Mus musculus) (UniProt P05622+P26618); assay: Inhibition of PDGFR autophosphorylation in mouse Swiss 3T3 fibroblast up to 10 ug/ml by immunoblotting; outline: as §1
[4] = system: FLT3 (Homo sapiens); assay: Inhibition of FLT3 autophosphorylation in human EOL-1 cells up to 10 ug/ml by immunoblotting

Receptor-type tyrosine-protein kinase FLT3 (Homo sapiens), sequence (P36888 whole entry): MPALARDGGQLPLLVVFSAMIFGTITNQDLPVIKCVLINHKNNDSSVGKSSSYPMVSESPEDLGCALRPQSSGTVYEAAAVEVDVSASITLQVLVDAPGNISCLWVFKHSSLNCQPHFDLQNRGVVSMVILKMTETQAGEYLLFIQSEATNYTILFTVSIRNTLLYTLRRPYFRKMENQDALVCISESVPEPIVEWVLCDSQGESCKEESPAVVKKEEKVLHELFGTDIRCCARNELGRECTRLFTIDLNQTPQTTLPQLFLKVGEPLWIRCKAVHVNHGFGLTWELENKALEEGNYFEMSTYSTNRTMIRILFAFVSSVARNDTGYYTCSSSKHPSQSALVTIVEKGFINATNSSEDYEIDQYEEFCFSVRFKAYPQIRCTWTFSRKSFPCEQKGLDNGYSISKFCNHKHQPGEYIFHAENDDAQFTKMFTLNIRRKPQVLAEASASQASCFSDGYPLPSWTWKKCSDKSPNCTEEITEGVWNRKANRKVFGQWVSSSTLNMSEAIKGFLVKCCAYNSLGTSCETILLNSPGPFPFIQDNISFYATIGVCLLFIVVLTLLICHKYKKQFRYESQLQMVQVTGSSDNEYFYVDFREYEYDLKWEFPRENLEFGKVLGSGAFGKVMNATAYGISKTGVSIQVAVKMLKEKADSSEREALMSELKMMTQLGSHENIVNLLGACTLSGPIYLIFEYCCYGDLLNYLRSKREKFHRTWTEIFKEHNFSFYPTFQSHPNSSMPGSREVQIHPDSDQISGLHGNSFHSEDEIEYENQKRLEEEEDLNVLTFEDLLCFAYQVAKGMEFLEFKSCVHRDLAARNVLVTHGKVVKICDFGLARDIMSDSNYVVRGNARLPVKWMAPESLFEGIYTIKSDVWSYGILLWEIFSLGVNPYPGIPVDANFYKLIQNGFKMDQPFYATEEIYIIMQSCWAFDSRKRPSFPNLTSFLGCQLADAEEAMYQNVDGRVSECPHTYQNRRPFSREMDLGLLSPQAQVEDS

| SMILES | IC50 [1] | Activity [2] | Activity [3] | Activity [4] |
| --- | --- | --- | --- | --- |
| Cc1cccc(C(=O)Nc2cccc(Nc3nc(-c4cccnc4)c[nH]3)c2)c1 | 300 nM | – | – | – |
| CCc1ccc(NC(=O)c2ccccc2)cc1Nc1nc(-c2cccnc2)c[nH]1 | 4700 nM | – | – | – |
| CN1CCN(Cc2ccc(C(=O)Nc3cccc(Nc4nc(-c5cccnc5)c[nH]4)c3)cc2)CC1 | 6500 nM | – | – | – |
| Cc1ccc(C(=O)Nc2ccc(C)c(Nc3nc(-c4cccnc4)c[nH]3)c2)cc1 | 200 nM | inactive | – | inactive |
| Nc1cccc(Nc2nc(-c3cccnc3)c[nH]2)c1 | – | inactive | inactive | – |
| Cc1ccccc1C(=O)Nc1cccc(Nc2nc(-c3cccnc3)c[nH]2)c1 | 600 nM | – | – | – |
| CCc1ccc(NC(=O)c2ccc(C)cc2)cc1Nc1nc(-c2cccnc2)c[nH]1 | 6500 nM | – | – | – |
| Cc1ccc(NC(=O)c2ccc(CN3CCN(C)CC3)cc2)cc1Nc1nc(-c2ccncc2)c[nH]1 | > 10000 nM | – | – | – |
| CCc1ccc(NC(=O)c2cccc(C)c2)cc1Nc1nc(-c2cccnc2)c[nH]1 | 300 nM | – | – | – |
| Cc1ccc(NC(=O)c2ccccc2)cc1Nc1nccc(-c2cccnc2)n1 | 100 nM | – | – | – |
| Cc1ccc(NC(=O)c2ccc(CN3CCN(C)CC3)cc2)cc1Nc1nccc(-c2cccnc2)n1 [IMATINIB] | 300 nM | – | – | – |
| CCc1ccc(NC(=O)c2ccccc2C)cc1Nc1nc(-c2cccnc2)c[nH]1 | 1600 nM | – | – | – |
| COc1ccc(C(=O)Nc2ccc(C)c(Nc3nc(-c4cccnc4)c[nH]3)c2)cc1 | > 30000 nM | inactive | inactive | – |
| Cc1ccc(NC(=O)c2ccc(CN3CCN(C)CC3)cc2)cc1Nc1nc(-c2cccnc2)c[nH]1 | > 10000 nM | inactive | inactive | – |
| Cc1ccc(NC(=O)c2ccc(Cl)cc2)cc1Nc1nc(-c2cccnc2)c[nH]1 | 400 nM | inactive | – | inactive |
| COc1cc(C(=O)Nc2ccc(C)c(Nc3nc(-c4cccnc4)c[nH]3)c2)cc(OC)c1OC | > 10000 nM | inactive | inactive | – |
| Cc1ccc(C(=O)Nc2cccc(Nc3nc(-c4cccnc4)c[nH]3)c2)cc1 | 200 nM | – | – | – |
| CC(=O)Nc1ccc(C)c(Nc2nccc(-c3cccnc3)n2)c1 | 50000 nM | – | – | – |
| Cc1ccc(NC(=O)c2ccc(N)cc2)cc1Nc1nc(-c2cccnc2)c[nH]1 | > 30000 nM | inactive | inactive | – |
| CCCCCCCCCCc1ccc(C(=O)Nc2ccc(C)c(Nc3nc(-c4cccnc4)c[nH]3)c2)cc1 | > 10000 nM | inactive | inactive | – |

The next lines start with the values.

| IC50 [1] | Activity [2] | Activity [3] | Activity [4] | SMILES |
| --- | --- | --- | --- | --- |
| 5900 nM | – | – | – | CC(=O)Nc1ccc(C)c(Nc2nc(-c3cccnc3)c[nH]2)c1 |
| – | inactive | inactive | – | Cc1ccc(N)cc1Nc1nc(-c2ccncc2)c[nH]1 |
| 1800 nM | inactive | – | inactive | Cc1ccc(NC(=O)c2ccncc2)cc1Nc1nc(-c2cccnc2)c[nH]1 |
| – | inactive | inactive | – | CCc1ccc(N)cc1Nc1nc(-c2cccnc2)c[nH]1 |
| > 10000 nM | – | – | – | Cc1ccc(NC(=O)c2ccccc2)cc1Nc1nc(-c2ccncc2)c[nH]1 |
| – | inactive | inactive | – | Cc1ccc(N)cc1Nc1nc(-c2cccnc2)c[nH]1 |
| > 10000 nM | – | – | – | Cc1ccc(NC(=O)c2ccc(CN3CCN(C)CC3)cc2)cc1Nc1nc(-c2ccccc2)c[nH]1 |
| > 30000 nM | inactive | inactive | – | Cc1ccc(NC(=O)c2ccc([N+](=O)[O-])cc2)cc1Nc1nc(-c2cccnc2)c[nH]1 |
| – | inactive | inactive | – | Cc1ccc([N+](=O)[O-])cc1Nc1nc(-c2cccnc2)c[nH]1 |
| – | inactive | inactive | – | Cc1ccc([N+](=O)[O-])cc1Nc1nc(-c2ccccc2)c[nH]1 |
| 300 nM | inactive | – | inactive | Cc1ccc(NC(=O)c2ccccc2)cc1Nc1nc(-c2cccnc2)c[nH]1 |
| – | inactive | inactive | – | CCc1ccc([N+](=O)[O-])cc1Nc1nc(-c2cccnc2)c[nH]1 |
| – | inactive | inactive | – | O=[N+]([O-])c1cccc(Nc2nc(-c3cccnc3)c[nH]2)c1 |
| – | inactive | inactive | – | Cc1ccc([N+](=O)[O-])cc1Nc1nc(-c2ccncc2)c[nH]1 |
| > 30000 nM | – | – | – | CC(=O)Nc1ccc(C)c(Nc2nc(-c3ccccc3)c[nH]2)c1 |
| – | inactive | inactive | – | Cc1ccc(N)cc1Nc1nc(-c2ccccc2)c[nH]1 |
| 7100 nM | – | – | – | Cc1ccc(NC(=O)c2ccccc2)cc1Nc1nc(-c2ccccc2)c[nH]1 |
| 2200 nM | – | – | – | Cc1cccc(C(=O)Nc2ccc(C)c(Nc3nc(-c4cccnc4)c[nH]3)c2)c1 |
| 600 nM | – | – | – | Cc1ccc(NC(=O)c2ccccc2C)cc1Nc1nc(-c2cccnc2)c[nH]1 |
